Reference: ChEMBL document CHEMBL1131828, “Synthesis and biological evaluation of a new class of vaccine adjuvants: aminoalkyl glucosaminide 4-phosphates (AGPs)” (1999)
Converted amounts (≈) assume the structure as drawn.

What was measured:
Format in all cases: functional
[1] = species on record: Mus musculus; test: Ability to enhance antibody response to tetanus toxoid vaccine, IgG2a
Procedure, shortened: (§1)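 Mice were immunized with tetanus toxoid in an oil-water emulsion with test article, then boosted 21 days after the primary dose. Serum was taken 14 days after the second injection and assayed by ELISA. Values are test titers divided by the titer of controls given oil-water vehicle with tetanus toxoid only.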

[2] = species on record: Mus musculus; test: Percent of cytotoxicity was determined for augment vaccine-induced CTL's against EG.7-ova target cells in two separate murine models
Procedure, shortened: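 C57BL/6 (H-2b) mice, 6 per group, were immunized on days 0 and 14 with a 2.5% oil-water emulsion containing 25 µg ovalbumin plus test article. On day 21, spleens were tested for ovalbumin-specific CTL against 51Cr-labeled E.G7-ova target cells, an ovalbumin-transfected line. Read-out was percent specific lysis.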

[3] = species on record: Mus musculus; test: Ability to enhance antibody response to tetanus toxoid vaccine, total Immunoglobulin (Ig); procedure, shortened: as §1
[4] = species on record: Oryctolagus cuniculus; test: Minimum pyrogenic dose was determined for Febrile response in a standard 3-rabbit USP pyrogen test by injecting compound in the marginal ear vein
Procedure, shortened: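 Test article dissolved in EtOH, then diluted with D5W to the desired concentrations just before injection. The minimal pyrogenic dose is the dose at which the summed temperature rise over the three rabbits reaches at least 1.2 °C.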

[5] = species on record: Mus musculus; test: Half-maximal response in vitro using peritoneal exudate cells from Propionibacterium acnes-primed mice; conditions: read-out: ED50 (the source's name)
[6] = species on record: Mus musculus; test: Ability to enhance antibody response to tetanus toxoid vaccine, IgG2b; procedure, shortened: as §1
[7] = species on record: Mus musculus; test: Ability to enhance antibody response to tetanus toxoid vaccine, IgG1; procedure, shortened: as §1
[8] = species on record: Homo sapiens; test: Relative ex vivo induction of TNF-alpha in human whole blood stimulated with 10 ug/mL
Procedure, shortened: (§2)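 Human whole blood was stimulated with sample, and cell-associated TNF-α and IL-1β were measured by sandwich ELISA. Relative induction below 0.05 was scored as not detected.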

[9] = species on record: Homo sapiens; test: Relative ex vivo induction of IL1-beta in human whole blood stimulated with 10 ug/mL; procedure, shortened: as §2

SMILES	Response [1]	Cytotoxicity [2] [%]	Response [3]	Dose [4] [µg/kg]	EC50 [5] [ng/mL]	Response [6]	Response [7]	Cytokine induction [8]	Cytokine induction [9]
CCCCCCCCCCCCCC(=O)O[C@H](CCCCCCCCCCC)CC(=O)N[C@@H](CO)CO[C@@H]1OC(CO)[C@H](OP(=O)(O)O)C(OC(=O)C[C@@H](CCCCCCCCCCC)OC(=O)CCCCCCCCCCCCC)[C@@H]1NC(=O)C[C@@H](CCCCCCCCCCC)OC(=O)CCCCCCCCCCCCC (some centres undefined)	3.8	34	4	>10	150 (≈ 91.3 nM)	2.4	3.4	–	–
CCCCCCCCCCC[C@H](CC(=O)N[C@H](CO[C@@H]1OC(CO)[C@H](OP(=O)(O)O)C(OC(=O)C[C@@H](CCCCCCCCCCC)OC(=O)CCCCCCCCC)[C@@H]1NC(=O)C[C@@H](CCCCCCCCCCC)OC(=O)CCCCCCCCC)C(=O)O)OC(=O)CCCCCCCCC (some centres undefined)	–	–	–	<2.5	0.3 (≈ 0.202 nM)	–	–	1.5	0.6
CCCCCCCCCCCCCC(=O)O[C@H](CCCCCCCCCCC)CC(=O)N[C@H](CO)CO[C@@H]1OC(CO)[C@H](OP(=O)(O)O)C(OC(=O)C[C@@H](CCCCCCCCCCC)OC(=O)CCCCCCCCCCCCC)[C@@H]1NC(=O)C[C@@H](CCCCCCCCCCC)OC(=O)CCCCCCCCCCCCC (some centres undefined)	4.3	21	3.8	10	9 (≈ 5.48 nM)	1.6	2.2	3.5	4.9
CCCCCCCCCCC[C@H](CC(=O)N[C@@H](CO[C@@H]1OC(CO)[C@H](OP(=O)(O)O)C(OC(=O)C[C@@H](CCCCCCCCCCC)OC(=O)CCCCCCCCC)[C@@H]1NC(=O)C[C@@H](CCCCCCCCCCC)OC(=O)CCCCCCCCC)C(=O)O)OC(=O)CCCCCCCCC (some centres undefined)	6.8	58	18.9	<0.06	0.06 (≈ 0.0403 nM)	2.8	4.2	>6	23
CCCCCCCCCCCCCCCC(=O)O[C@H](CCCCCCCCCCC)CC(=O)N[C@H]1[C@@H](O)[C@H](O)[C@H](CO[C@@H]2O[C@@H](CO)[C@@H](OP(=O)(O)O)[C@H](OC(=O)C[C@@H](CCCCCCCCCCC)OC(=O)CCCCCCCCCCCCC)[C@@H]2NC(=O)C[C@@H](CCCCCCCCCCC)OC(=O)CCCCCCCCCCC)O[C@H]1O	–	31	–	10	14 (≈ 8.09 nM)	–	–	1.2	0.7
CCCCCCCCCCC[C@H](CC(=O)NCCO[C@@H]1OC(CO)[C@H](OP(=O)(O)O)C(OC(=O)C[C@@H](CCCCCCCCCCC)OC(=O)CCCCCCCCC)[C@@H]1NC(=O)C[C@@H](CCCCCCCCCCC)OC(=O)CCCCCCCCC)OC(=O)CCCCCCCCC (some centres undefined)	–	36	–	10	0.5 (≈ 0.346 nM)	–	–	1.3	1.9
CCCCCCCCCCCCCC(=O)O[C@H](CCCCCCCCCCC)CC(=O)NC(CO[C@@H]1OC(CO)[C@H](OP(=O)(O)O)C(OC(=O)C[C@@H](CCCCCCCCCCC)OC(=O)CCCCCCCCCCCCC)[C@@H]1NC(=O)C[C@@H](CCCCCCCCCCC)OC(=O)CCCCCCCCCCCCC)C(=O)O (some centres undefined)	2.1	14	3.6	0.6	3 (≈ 1.81 nM)	0.9	1.9	1.7	4.8
CCCCCCCCCCC[C@H](CC(=O)NC(CO[C@@H]1OC(CO)[C@H](OP(=O)(O)O)C(OC(=O)C[C@@H](CCCCCCCCCCC)OC(=O)CCCCC)[C@@H]1NC(=O)C[C@@H](CCCCCCCCCCC)OC(=O)CCCCC)C(=O)O)OC(=O)CCCCC (some centres undefined)	0.3	–	1.1	<2.5	> 10000	0.9	1.3	–	–
CCCCCCCCCCC[C@H](CC(=O)NC(CO[C@@H]1OC(CO)[C@H](OP(=O)(O)O)C(OC(=O)C[C@@H](CCCCCCCCCCC)OC(=O)CCCCC)[C@@H]1NC(=O)C[C@@H](CCCCCCCCCCC)OC(=O)CCCCC)C(N)=O)OC(=O)CCCCC (some centres undefined)	–	–	–	>10	> 10000	–	–	–	–
CCCCCCCCCCCCCC(=O)O[C@H](CCCCCCCCCCC)CC(=O)NC(CO[C@@H]1OC(CO)[C@H](OP(=O)(O)O)C(OC(=O)C[C@@H](CCCCCCCCCCC)OC(=O)CCCCCCCCCCCCC)[C@@H]1NC(=O)C[C@@H](CCCCCCCCCCC)OC(=O)CCCCCCCCCCCCC)C(=O)OC (some centres undefined)	–	–	–	10	67 (≈ 40.1 nM)	–	–	1.1	1.1
CCCCCCCCCCC[C@H](CC(=O)NCCO[C@@H]1OC(CO)[C@H](OP(=O)(O)O)C(OC(=O)C[C@@H](CCCCCCCCCCC)OC(=O)CCCCC)[C@@H]1NC(=O)C[C@@H](CCCCCCCCCCC)OC(=O)CCCCC)OC(=O)CCCCC (some centres undefined)	–	–	–	10	> 10000	–	–	–	–
CCCCCCCCCCCC(=O)O[C@H](CCCCCCCCCCC)CC(=O)NC(CO[C@@H]1OC(CO)[C@H](OP(=O)(O)O)C(OC(=O)C[C@@H](CCCCCCCCCCC)OC(=O)CCCCCCCCCCC)[C@@H]1NC(=O)C[C@@H](CCCCCCCCCCC)OC(=O)CCCCCCCCCCC)C(=O)O (some centres undefined)	–	–	–	<2.5	0.9 (≈ 0.572 nM)	–	–	3.6	2
CCCCCCCCCCCCCC(=O)O[C@H](CCCCCCCCCCC)CC(=O)NC(CO[C@@H]1OC(CO)[C@H](OP(=O)(O)O)C(OC(=O)C[C@@H](CCCCCCCCCCC)OC(=O)CCCCCCCCCCCCC)[C@@H]1NC(=O)C[C@@H](CCCCCCCCCCC)OC(=O)CCCCCCCCCCCCC)C(N)=O (some centres undefined)	–	–	–	10	20 (≈ 12.1 nM)	–	–	1.1	0.9
CCCCCCCCCCCCCC(=O)O[C@H](CCCCCCCCCCC)CC(=O)NCCO[C@@H]1OC(CO)[C@H](OP(=O)(O)O)C(OC(=O)C[C@@H](CCCCCCCCCCC)OC(=O)CCCCCCCCCCCCC)[C@@H]1NC(=O)C[C@@H](CCCCCCCCCCC)OC(=O)CCCCCCCCCCCCC (some centres undefined)	–	59	–	10	100 (≈ 62 nM)	–	–	0.3	0.3
CCCCCCCCCCCCCC(=O)O[C@H](CCCCCCCCCCC)CC(=O)NCCCCCCCCO[C@@H]1OC(CO)[C@H](OP(=O)(O)O)C(OC(=O)C[C@@H](CCCCCCCCCCC)OC(=O)CCCCCCCCCCCCC)[C@@H]1NC(=O)C[C@@H](CCCCCCCCCCC)OC(=O)CCCCCCCCCCCCC (some centres undefined)	–	–	–	>10	> 10000	–	–	–	–
CCCCCCCCCCC[C@H](CC(=O)NC(CO[C@@H]1OC(CO)[C@H](OP(=O)(O)O)C(OC(=O)C[C@@H](CCCCCCCCCCC)OC(=O)CCCCCCC)[C@@H]1NC(=O)C[C@@H](CCCCCCCCCCC)OC(=O)CCCCCCC)C(=O)O)OC(=O)CCCCCCC (some centres undefined)	–	–	–	<2.5	33 (≈ 23.5 nM)	–	–	–	–
CCCCCCCCCCCCCC(=O)O[C@H](CCCCCCCCCCC)CC(=O)NCCCCCCO[C@@H]1OC(CO)[C@H](OP(=O)(O)O)C(OC(=O)C[C@@H](CCCCCCCCCCC)OC(=O)CCCCCCCCCCCCC)[C@@H]1NC(=O)C[C@@H](CCCCCCCCCCC)OC(=O)CCCCCCCCCCCCC (some centres undefined)	–	–	–	>10	160 (≈ 95.9 nM)	–	–	–	–
CCCCCCCCCCCCCC(=O)O[C@H](CCCCCCCCCCC)CC(=O)NCCCO[C@@H]1OC(CO)[C@H](OP(=O)(O)O)C(OC(=O)C[C@@H](CCCCCCCCCCC)OC(=O)CCCCCCCCCCCCC)[C@@H]1NC(=O)C[C@@H](CCCCCCCCCCC)OC(=O)CCCCCCCCCCCCC (some centres undefined)	5.8	38	4.7	10	8 (≈ 4.92 nM)	6.1	2.2	2.3	3.5
CCCCCCCCCCC[C@H](CC(=O)NC(CO[C@@H]1OC(CO)[C@H](OP(=O)(O)O)C(OC(=O)C[C@@H](CCCCCCCCCCC)OC(=O)CCCCCCCCC)[C@@H]1NC(=O)C[C@@H](CCCCCCCCCCC)OC(=O)CCCCCCCCC)C(N)=O)OC(=O)CCCCCCCCC (some centres undefined)	1.7	65	8.9	10	0.3 (≈ 0.202 nM)	3.3	2.6	3.5	6.2
CCCCCCCCCCCCCC(=O)O[C@H](CCCCCCCCCCC)CC(=O)NCCCCO[C@@H]1OC(CO)[C@H](OP(=O)(O)O)C(OC(=O)C[C@@H](CCCCCCCCCCC)OC(=O)CCCCCCCCCCCCC)[C@@H]1NC(=O)C[C@@H](CCCCCCCCCCC)OC(=O)CCCCCCCCCCCCC (some centres undefined)	–	58	–	10	51 (≈ 31.1 nM)	–	–	1	0.3
